Compounds with a hit are over-represented: about 3.7% of the library has one in this group of screens.
KCNK9 block: KCNK9 potassium channel inhibitors, primary screen, HEK293 cells, thallium flux. Potassium channel subfamily K member 9 (Homo sapiens), Q9NPC2. FluxOR thallium flux fluorescence; hits give low values. B-score at 10 µM. actives 1.2% (n = 310,000);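 active = ratio B-score over 3 SD below the library mean, with starting fluorescence within 5 SD of its mean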;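 note: negative B-score means less thallium flux so channel inhibition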
Kir21 block: inhibitors of mouse Kir2.1 inward-rectifier potassium channel. Inward rectifier potassium channel 2 (Mus musculus), P35561. HEK293-Kir2.1, FluxOR thallium flux fluorescence; hits give low values. B-score at 10 µM. actives 0.85% (n = 310,000);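 active = fluorescence ratio B-score at or below minus 3 SD of library scores, with starting-brightness B-score within 2 SD, cut at about -4.2 in these data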;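 note: channel flux triggered by added potassium and thallium sulfate stimulus; B-score of peak minus minimum fluorescence over baseline after thallium stimulus; more negative B-score means stronger Kir2.1 block with less thallium influx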
Target sequence (P35561 whole entry, looked up): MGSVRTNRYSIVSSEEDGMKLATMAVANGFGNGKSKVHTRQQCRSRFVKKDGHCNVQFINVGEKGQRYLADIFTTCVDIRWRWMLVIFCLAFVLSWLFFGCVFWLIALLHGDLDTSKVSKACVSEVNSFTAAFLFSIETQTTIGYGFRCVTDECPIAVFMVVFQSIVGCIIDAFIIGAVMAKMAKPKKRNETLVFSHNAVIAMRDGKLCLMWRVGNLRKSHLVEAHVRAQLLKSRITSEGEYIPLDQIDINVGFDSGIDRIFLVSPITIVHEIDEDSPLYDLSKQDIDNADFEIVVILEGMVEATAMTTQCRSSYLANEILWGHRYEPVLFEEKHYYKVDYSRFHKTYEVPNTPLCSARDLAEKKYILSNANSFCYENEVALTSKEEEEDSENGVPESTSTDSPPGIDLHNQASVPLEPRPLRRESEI
KCNQ1 inh: inhibitors of human KCNQ1 channel, primary screen, cell-based, thallium flux, high-throughput | actives 1.3% (n = 310,000) | B-score at 10 µM | CHO-K1 KCNQ1, FluxOR thallium flux fluorescence; hits give high values | AID 2642, 2010;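 active = compounds whose thallium flux B-score, printed positive for inhibition, exceeds three library SD while starting fluorescence stays within three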;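 note: channel opened by potassium depolarization with thallium stimulus after 20 min compound exposure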
hERG rescue: hERG rescue from dofetilide block, primary screen, cell-based, CHO-hERG, FluxOR thallium flux, dofetilide IC70; dofetilide IC70 present; activation (rescue from dofetilide block), less the hit threshold, % at 10 µM; actives 0.51% (n = 310,000); AID 1511, 2009;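 active = activation above the mean of controls blocked by dofetilide plus 5 SD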;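 note: thallium influx through hERG after potassium depolarization seen as dye fluorescence rise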
KCNK3 block: human KCNK3 channel inhibitors, primary screen, CHO cells, FluxOR thallium flux, B-score; B-score at 10 µM; actives 0.84% (n = 340,000); FluxOR fluorescence; hits give low values;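 active = B-score under library mean minus 4 SD, starting fluorescence ratio at most library mean plus 5 SD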;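 note: more negative B-score means stronger inhibition of thallium flux through KCNK3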
KCNQ1 act: potentiators or activators of KCNQ1 channel, primary screen, cell-based, thallium flux, high-throughput; CHO-K1 KCNQ1, thallium flux FluxOR fluorescence; hits give high values; B-score at 10 µM; actives 0.35% (n = 310,000); AID 2648, 2010;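 active = fluorescence ratio B-score, a plate-corrected score, at least three library SD, with initial intensity B-score within 5 SD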
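Medium – assay buffer, equal DMSO in all wells · Material – CHO-K1 cell line with stable KCNQ1 potassium channel expression · Signal – kinetic FluxOR thallium fluorescence, 10-s 1-Hz baseline, 110-s post-stimulus read · Compound – single concentration per compound, DMSO matched to controls · Schedule – 37 °C overnight plating, 90-min dark dye load, 20-min compound pretreatment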
Active calls of the source: *; i = inactive; . = not tested or not shown.

SMILES	KCNK9 block	Kir21 block	KCNQ1 inh	hERG rescue	KCNK3 block	KCNQ1 act
Cc1cc(C)cc(CC2CC(=O)N(c3cc(C)on3)C2=O)c1 (stereo not drawn)	i	0.28	i	-12	i	i
CC(Cc1ccco1)NC(=O)c1cccc(S(=O)(=O)N(C)C)c1 (stereo not drawn)	i	-1.9	i	-13	i	i
CCCCn1nc(C(=O)Nc2ccc3c(c2)OCO3)c2ccccc2c1=O	.	.	.	.	-10*	.
Cc1ccc(NC(=O)c2ccc3c(c2)OCCO3)cc1S(=O)(=O)Nc1cccc(Cl)c1	i	0	6*	-9	i	i
N=c1n(CC(=O)c2cccc([N+](=O)[O-])c2)c2ccccc2n1Cc1ccccc1	i	0.33	i	-18	i	i
CSC1=C(C#N)C(CC(C)C)C(C(C)=O)=C(C)N1 (stereo not drawn)	i	-6.5*	i	-2	i	i
CCCCN(CC)C(=O)CSc1nc2c(sc(=S)n2-c2ccc(OCC)cc2)c(=O)[nH]1	i	2.2	8*	-19	i	i
Cc1c2c(nc3ccccc13)CC(C)(C)CC2=O	i	-0.93	i	-12	i	i
O=C(Cn1nnc2ccccc21)c1cccc([N+](=O)[O-])c1	i	-2.3	i	5.3*	i	i
COCCn1cnnc1SCC(=O)Nc1cccc(S(=O)(=O)N(C)c2ccccc2)c1	i	-0.45	i	-8	i	i
CSC(=S)N/N=C/c1ccc(Br)cc1	i	0.26	i	19*	i	41*
O=C(CSc1nccc(=O)[nH]1)NC1CCCC1	i	1.2	i	-5	i	i
CCOc1ccc(NC(=S)NNC(=O)c2ccc(Br)cc2)cc1	i	0.05	6*	-9	i	i
CCN(Cc1ccccc1)Cc1nnnn1Cc1ccccc1	i	-6.9*	i	-12	i	i
O=S(=O)(c1ccc2c(c1)OCCO2)N1CCN(c2ncnc3sccc23)CC1	i	1.4	6*	-14	i	i
O=C(NNc1ccc([N+](=O)[O-])cn1)Nc1ccc(N=Nc2ccccc2)cc1	.	.	.	.	i	.
Cc1c(CCC(=O)NCCCn2ccnc2)c(=O)oc2cc3oc4c(c3cc12)CCCC4	i	-0.7	i	-11	i	i
Oc1ccccc1C1Nc2cccc3cccc(c23)N1	i	-0.67	i	-6	i	i
C=CCn1c(Br)nc2c1c(=O)[nH]c(=O)n2C	i	-0.54	i	5.5*	i	i
CCOC(=O)c1c(CSc2ccccc2)n(C)c2ccc(O)c(CN3CCN(C)CC3)c12	i	-4.9*	i	-12	i	i
COc1ccc(CC(=O)Nc2nnc(C(C)(C)C)s2)cc1OC	i	-1.1	i	-5	i	i
CCS(=O)(=O)c1ncc(Cl)c(C(=O)Nc2ccc(S(=O)(=O)N3CCCC(C)C3)cc2)n1 (stereo not drawn)	i	1.8	i	-8	i	i
OCCNc1nc(Nc2ccccc2)nc(Nc2ccccc2)n1	i	2.2	i	-10	i	i
O=[N+]([O-])c1ccc(O)c(/C=N/n2c(-c3ccccc3)n[nH]c2=S)c1	i	-1.9	7*	-26	i	i
CCOC(=O)C1CCN(C(=O)c2cccc(S(=O)(=O)N3CCCc4ccccc43)c2)CC1	.	.	.	.	i	.
SMILES	KCNK9 block	Kir21 block	KCNQ1 inh	hERG rescue	KCNK3 block	KCNQ1 act
CN(C)S(=O)(=O)c1cccc(NC(=S)Nc2ccc(Cl)cc2Cl)c1	i	-2.5	i	-11	i	i
CC1Cc2ccccc2N1S(=O)(=O)c1cccc(C(=O)NCc2ccncc2)c1 (stereo not drawn)	.	.	.	.	-9.5*	.
Cc1ccccc1NC(=O)CN1C(=O)S/C(=C\c2ccc(-c3cccc(C(=O)O)c3C)o2)C1=O	i	-1	i	11*	i	i
CCCCn1c(N)c(N(CCOC)C(=O)c2cc(-c3ccc(F)cc3)nc3ccccc23)c(=O)[nH]c1=O	i	0.96	i	-18	i	i
Cc1cc(C)n(-c2nnc(C)n2/N=C/c2ccc(O)cc2)n1	i	2.9	i	-5	i	i
Cn1c(SCC(=O)N2CCOCC2)nc2cccnc21	i	0.2	i	4.8*	i	i
CCCCCC/C(C)=C1/SC(=S)NC1=O	i	0.41	i	59*	i	126*
CC(=O)c1cc(F)ccc1OCC(=O)N1CCCc2ccccc21	i	-6.5*	i	-4	i	i
COc1ccc(NC(=O)c2ccc3c(c2)CCN3S(=O)(=O)c2ccccc2)cc1	i	-1.3	i	-4	i	i
CN1CCN(CCCN2c3ccccc3Sc3ccc(C(F)(F)F)cc32)CC1	i	-4.4*	6*	-23	i	i
Cc1ccnc(N2C(=O)c3ccccc3C2=O)c1	i	0.07	i	-8	i	i
Cc1cccc(N=Nc2ccc(O)c3ncccc23)c1	i	-0.91	i	2	i	10*
COc1ccc(NC(=O)CN(c2ccc(OC)c(Cl)c2)S(=O)(=O)c2ccccc2)c(OC)c1	i	-0.25	6*	-1	i	i
CCOC(=O)c1c(CSc2ccc(C)cc2)n(C)c2cc(Br)c(O)c(CN(C)C)c12	i	-1.6	i	-28	i	i
CO/N=C(/CS(=O)c1ccc(Br)cc1)c1ccc(OC)cc1 (stereo not drawn)	i	-8.9*	i	-11	i	i
CCC(C)NS(=O)(=O)c1ccc(OC)c(Cl)c1Cl (stereo not drawn)	i	0.3	i	-1	i	i
N#Cc1nc(Cc2ccccc2)oc1N1CCN(c2ccccc2)CC1	-7*	-0.23	i	-12	i	i
CN1/C(=C/C=N/n2cnnc2)C(C)(C)c2ccccc21	i	-0.88	i	0	i	i
